Results as given in the array DNA melting data of Ke et al. (doi:10.1101/2024.01.08.574731).

Tests used:
[1] = folding enthalpy; higher = less favourable; fluorescence melt of hairpins on a sequencing array, two-state fit; conditions: sodium 0.088 M
Procedure, shortened: (§1)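 Cy3 fluorescence of library hairpins on a sequenced MiSeq flow cell, with annealed Cy3 and quencher oligos, was imaged in 50 mM Na-HEPES pH 8.0, 25 mM NaCl in 2.5 °C steps up to 60 °C. Signals were normalised to pre-quench Cy3 and to control variants. Melting temperature and folding enthalpy came from bootstrapped two-state fits, inverse-variance combined over four replicates. Fitted temperatures were raised by 9.35 °C to match UV melts.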

[2] = melting temperature; fluorescence melt of hairpins on a sequencing array, two-state fit, raised by 9.35 °C to match UV melts; conditions: sodium 0.088 M
Procedure, shortened: as §1

Row | Sequence | folding enthalpy [1] | Tm [2]
1 | GGGGCCGAAAGGCTCCCC ((((((....)))..))) | -11.7 kcal/mol | 65 °C
2 | GCCATCCGAAAGGAGGC (((.(((....)))))) | -22.8 kcal/mol | 57.6 °C
3 | GCAGTCGAAAGACATTGC ((((((....)))..))) | -17.1 kcal/mol | 38.1 °C
4 | GGTTCGAAAGAACC (((((....))))) | -28.2 kcal/mol | 64.8 °C
5 | GTTCTCGGAAACAAGAAC (((((.(....).))))) | -14.8 kcal/mol | 33.9 °C
6 | GCTAGGCGAAAGCCCAGC (((.(((....))).))) | -23.7 kcal/mol | 50.7 °C
7 | GTTCGCGGAAACACGAAC (((((.(....).))))) | -39.7 kcal/mol | 48.9 °C
8 | GGTATCGAAAGATCAACC ((((((....)))..))) | -12.9 kcal/mol | 27 °C
9 | GTCTCAGGAAACTAAGAC ((((.((....)).)))) | -11.5 kcal/mol | 24.2 °C
10 | GTACGCGGAAACGCGCAC ((.((((....)))).)) | -14 kcal/mol | 52.9 °C
11 | GTACCACGAAAGTGCTAC (((.(((....))).))) | -13.7 kcal/mol | 33.6 °C
12 | GATCCGCGACCGGATC ((((((....)))))) | -38.4 kcal/mol | 54.8 °C
13 | GATCACCCTGTGATC ((((((...)))))) | -42.3 kcal/mol | 59.3 °C
14 | GCATTGCGAAAGCTAGGC ((.(.((....)).).)) | -17.9 kcal/mol | 48.7 °C
15 | GTACTAGGAAACCAGTAC (((((.(....).))))) | -26.9 kcal/mol | 36 °C
16 | GCGTCTTACGC ((((...)))) | -21.1 kcal/mol | 62.5 °C
17 | GCCCAGCGAAAGCGGTGC ((.(.((....)).).)) | -15.8 kcal/mol | 53.1 °C
18 | GATAAACGAAAGTTCATC (((.(((....))).))) | -27.3 kcal/mol | 29.2 °C
19 | GGCTGTGGAAACGCAGCC (((((.(....).))))) | -48.6 kcal/mol | 63.4 °C

Row | Sequence | folding enthalpy [1] | Tm [2]
20 | GATCTATCCCTAGATC ((((((....)))))) | -32.4 kcal/mol | 41.4 °C
21 | GAGTAAGGAAACTTGCTC (((.(((....))).))) | -27.8 kcal/mol | 40.3 °C
22 | GTAGTCGGAAACGATTAC (((.(((....))).))) | -30.4 kcal/mol | 44.1 °C
23 | GCCAACGGAAACGTTAGC ((.((((....)))).)) | -23.6 kcal/mol | 40 °C
24 | GGGCTCGAAAGAGGTCCC ((((((....)))..))) | -17.1 kcal/mol | 48.2 °C
25 | GCAATCGAAAGATGGTGC ((((((....)))..))) | -21.2 kcal/mol | 36.3 °C
26 | GAAAAACCGAAAGGTTTC (((..(((....)))))) | -12.4 kcal/mol | 34.8 °C
27 | GATCTGACGACAGATC ((((((....)))))) | -35 kcal/mol | 48.5 °C
28 | GATCATCAGATGATC ((((((...)))))) | -35.1 kcal/mol | 44.5 °C
29 | GCGTGGCGAAAGCCGTGC ((..(((....)))..)) | -19.2 kcal/mol | 57.4 °C
30 | GAGTGGCGAAAGCCCTC (((.(((....)))))) | -16.4 kcal/mol | 51.3 °C
31 | GAAGCGGGAAACCGTTTC (((.(((....))).))) | -28.2 kcal/mol | 47.1 °C
32 | GAGCAGCGAAAGCTCTC (((.(((....)))))) | -17.6 kcal/mol | 47.4 °C
33 | GATTGCGAAAGCAGATC ((((((....))).))) | -15.8 kcal/mol | 42.9 °C
34 | GCCGACGAAAGTCACGGC ((((((....)))..))) | -26.8 kcal/mol | 53.1 °C
35 | GATCGAACGTTCGATC ((((((....)))))) | -49.3 kcal/mol | 56.7 °C
36 | GTCAGGGGAAACCTTGAC ((((.((....)).)))) | -28.1 kcal/mol | 47.2 °C
37 | GATCTGAATGCAGATC ((((((....)))))) | -30.7 kcal/mol | 47.3 °C
38 | GTTCATGGAAACACGAAC ((((.((....)).)))) | -28.4 kcal/mol | 34.4 °C
